Measured values from ChEMBL document CHEMBL4610103, “Oleanane Triterpenoids from the Leaves of Gymnema inodorum and Their Insulin Mimetic Activities” (J Nat Prod, 2020).
Calls of active or inactive are those of the source.

What was measured:
Format in all cases: functional, cell-based
3T3-L1 [1] = experiment: Induction of glucose uptake in mouse 3T3L1 cells assessed as increase in 2-NBDG uptake after 1 hr by fluorescence method
Method in brief: (§1)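 Differentiated 3T3-L1 adipocytes switched to glucose-free medium containing 100 nM insulin, test compounds (20 μM single dose, or 5, 10 and 20 μM) and 50 μM 2-NBDG. Cells washed twice with PBS and lysed in 1% Triton X-100/0.1 M K3PO4 in PBS. Fluorescence read at ex 450/em 535 nm. Means ± SD of three independent experiments, each in triplicate. DMSO vehicle control; insulin positive control.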

3T3-L1 [2] = experiment: Induction of glucose uptake in mouse 3T3L1 cells assessed as increase in 2-NBDG uptake at 20 uM after 1 hr by fluorescence microscopy
Method in brief: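 Differentiated 3T3-L1 adipocytes treated with 20 μM compound in the presence of 2-NBDG. Green fluorescence inside cells was imaged by fluorescence microscopy to follow 2-NBDG transport. Signals expressed as means ± SD (n = 3). DMSO negative control; insulin positive control.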

3T3-L1 [3] = experiment: Induction of glucose uptake in mouse 3T3L1 cells assessed as increase in 2-NBDG uptake at 20 uM after 1 hr by fluorescence method; method in brief: as §1

Measured: Activity

CC1(C)C[C@H](OC(=O)c2ccccc2)[C@]2(CO)[C@@H](O)C[C@]3(C)C(=CC[C@@H]4[C@@]5(C)CC[C@H](O[C@@H]6O[C@H](C(=O)O)[C@@H](O)[C@H](O)[C@H]6O)[C@@](C)(CO)[C@@H]5CC[C@]43C)[C@@H]2C1
active: 3T3-L1 [1] Dose-dependent effect | 3T3-L1 [2] | 3T3-L1 [3]

CC1(C)CC[C@]2(C)[C@@H](O)C[C@]3(C)C(=CC[C@@H]4[C@@]5(C)CC[C@H](O[C@@H]6O[C@H](C(=O)O)[C@@H](O)[C@H](O)[C@H]6O[C@@H]6O[C@H](CO)[C@@H](O)[C@H](O)[C@H]6O)C(C)(C)[C@@H]5CC[C@]43C)[C@@H]2C1
active: 3T3-L1 [1] Dose-dependent effect | 3T3-L1 [2] | 3T3-L1 [3]

CNc1ccccc1C(=O)O[C@H]1CC(C)(C)C[C@H]2C3=CC[C@@H]4[C@@]5(C)CC[C@H](O[C@@H]6O[C@H](C(=O)O)[C@@H](O)[C@H](O)[C@H]6O)[C@@](C)(CO)[C@@H]5CC[C@@]4(C)[C@]3(C)C[C@H](O)[C@@]12CO
active: 3T3-L1 [1] Dose-dependent effect | 3T3-L1 [2] | 3T3-L1 [3]
